Tests used:
[1] = Octanol-water partition coefficient, log P of the compound; type: physicochemical
In short: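 Log P measured as the partition coefficient between n-octanol and water.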

[2] = AUC (0 to 4 hrs) in Japanese white rabbit retina after ocular instillation of 1% suspension; type: ADME, tissue-based, Oryctolagus cuniculus; parameters: time < 4 hr; settings: topical or ocular
In short: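 Rabbit eyes given topical drops of 1% suspension or solution. Retinal drug levels measured over 0–4 h, with n = 3-4 eyes per time point. AUC0–4h is calculated from the mean level-time curve.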

[3] = AUC (0 to 4 hrs) in Japanese white rabbit aqueous humor after ocular instillation of 1% suspension; type: ADME, Oryctolagus cuniculus; parameters: time < 4 hr; settings: topical or ocular
In short: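 Rabbit eyes given topical drops of 1% suspension or solution. Aqueous humor drug levels measured over 0–4 h, with n = 3-4 eyes per time point. AUC0–4h is calculated from the mean level-time curve.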

[4] = Plasma AUC (0 to 4 hrs) in cynomolgus monkey at 10 mg/kg, po; type: ADME, organism-based, Macaca fascicularis; parameters: time < 4 hr, dose 10 mg/kg, route oral
In short: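 Cynomolgus monkeys dosed orally at 10 mg/kg as a 0.2% suspension or solution in 0.5% carboxymethyl cellulose. Plasma drug levels followed over 0–4 h (n = 3-6), and AUC0–4h is derived from the plasma level-time curve.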

[5] = Drug concentration in rat retina at 10 mg/kg, po at Tmax time; type: ADME, organism-based; parameters: dose 10 mg/kg, route oral; settings: in vivo, read-out: Drug uptake
[6] = Drug concentration in rat retina at 10 mg/kg, po after 4 hrs; type: ADME, organism-based; parameters: dose 10 mg/kg, route oral; settings: read-out: Drug uptake

Compound | logP [1] | AUC(0-t) at 4 h [2] | AUC(0-t) at 4 h [3] | AUC(0-t) at 4 h [4] | concentration [5] | concentration at 4 h [6]
COCCOCCOCCOC(=O)N[C@@H](CC(C)C)C(=O)N[C@@H](Cc1ccccc1)C(=O)C(=O)NC1CC1 | 0.93 | 13.1 µM·h | 7.88 µM·h | 1.6 µM·h | – | –
COCCOC(=O)N[C@@H](CC(C)C)C(=O)N[C@@H](Cc1ccccc1)C(=O)C(=O)NC1CC1 | 1 | 1.32 µM·h | 1.9 µM·h | 1.88 µM·h | – | –
COCCOCCOCCOCCOC(=O)N[C@@H](CC(C)C)C(=O)N[C@@H](Cc1ccccc1)C(=O)C(=O)NC1CC1 | 0.7 | 7.12 µM·h | 5.89 µM·h | 1.61 µM·h | – | –

More lines, now with the values ahead:

logP [1] | AUC(0-t) at 4 h [2] | AUC(0-t) at 4 h [3] | AUC(0-t) at 4 h [4] | concentration [5] | concentration at 4 h [6] | Compound
0.72 | 2.99 µM·h | 1.96 µM·h | – | – | – | COCCOCCOCCOCCOCCOC(=O)N[C@@H](CC(C)C)C(=O)N[C@@H](Cc1ccccc1)C(=O)C(=O)NC1CC1
0.91 | 2.37 µM·h | 1.55 µM·h | 2.43 µM·h | 400 nM | 200 nM | COCCOCCOC(=O)N[C@@H](CC(C)C)C(=O)N[C@@H](Cc1ccccc1)C(=O)C(=O)NC1CC1

Source: ChEMBL document CHEMBL1144224, “Molecular design to enhance the penetration into the retina via ocular instillation” (Bioorg Med Chem Lett, 2008)
